Hits are enriched below; roughly 1.9% of the tested compounds scored in any of these assays.
Vif imaging: HIV Vif self-association inhibitors, primary screen, imaging, HEK293T, single point. HEK293T cells, Vif self-association by quenched fluorescence, 24 h. inhibition, % at 7.49 µM. hit rate 0.35% among 340,000. AID 602346, 2012; in the data active = inhibition above about 50%, passing the limit was not always enough; inconclusive = no clear call, values can overlap the other calls; inactive = below about 31%
UCH37 inh: inhibitors of human UCH37 deubiquitinase, primary screen, biochemical, Ub-AMC cleavage, fluorescence; Ubiquitin carboxyl-terminal hydrolase isozyme L5 (Homo sapiens), Q9Y5K5; purified proteasome/UCH37; inhibition, % (concentration not given with the values); hit rate 0.33% among 330,000; AID 588478, 2011;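 active = mean inhibition over replicate wells above about 20%, limit read from the data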;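 also: 0% = compound-free wells with enzyme and 100% = wells lacking proteasome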
Target sequence (Q9Y5K5 whole entry, looked up): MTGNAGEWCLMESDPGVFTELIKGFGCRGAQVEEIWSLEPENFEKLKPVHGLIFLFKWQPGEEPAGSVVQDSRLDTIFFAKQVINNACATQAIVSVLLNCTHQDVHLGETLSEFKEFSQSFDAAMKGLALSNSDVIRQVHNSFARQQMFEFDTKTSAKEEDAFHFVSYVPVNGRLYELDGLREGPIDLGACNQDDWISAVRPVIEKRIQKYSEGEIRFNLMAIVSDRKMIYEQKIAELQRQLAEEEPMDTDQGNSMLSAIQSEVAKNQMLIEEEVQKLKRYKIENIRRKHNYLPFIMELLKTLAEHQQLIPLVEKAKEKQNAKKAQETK
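Signal – fluorescence, ex 355 nm, em 460 nm · System – Proteasome-bound UCH37 · Input – 0.15 nM proteasome as dispensed · Timing – 30 min preincubation with enzyme, 25 min cleavage at room temperature · Read-out basis – percent inhibition of cleavage signal versus uninhibited and no-proteasome wells · Medium – Tris-HCl pH 7.4 with ATP-MgCl2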
bovine MsrA act: bovine MsrA enzyme activators, primary screen, biochemical, absorbance, HTS. Methionine sulfoxide reductase A (Bos taurus). purified bovine MsrA, absorbance read-out. activation, % at 10.6 µM. hit rate 0.3% among 360,000. AID 602163, 2012; in the data active = activation above about 7.5%;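 also: 0% = vehicle and 100% = reference activator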
MsrA inh: bovine MsrA enzyme inhibitors, primary screen, biochemical, absorbance, HTS. purified bovine MsrA, absorbance read-out. Methionine sulfoxide reductase A (Bos taurus). hit rate 0.75% among 360,000. inhibition, % at 15.5 µM;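 also: 0% = vehicle wells with enzyme and 100% = reference inhibitor wells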
N-glyco inh: increase of ERlucT glycosylation luciferase signal, primary screen, N-linked glycosylation inhibitor project, D54 ERlucT cells, luminescence, set 2; hit rate 0.23% among 360,000; reporter increase, % at 12.5 µM; D54 ERlucT glycosylation luciferase reporter, 24 h; percent of 100 nM tunicamycin response;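 active = mean luciferase reporter signal, scaled so untreated is 0 and the glycosylation-blocking control 100, at or above a set limit in every replicate; inconclusive = mean reaches the limit but not every replicate does; inactive = mean below the limit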;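 also: luciferase carries N-glycosylation sites so blocking glycosylation raises the light; 0% = median of neutral control wells and 100% = median of 100 nM tunicamycin wells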
aDG glyco act: activators of alpha-DG glycosylation, primary screen, uHTS, Pro5-aDG cells, AlphaScreen; alpha-DG glycosylation AlphaScreen (IIH6); 0% Pro5, 100% B10-LARGE cell signal; activation, % at 10 µM; hit rate 0.22% among 360,000; AID 624168, 2012;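 active = activation of at least 8% versus controls, or a plate z-score of at least 8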;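 also: Pro5 are CHO cells carrying HIG-tagged alpha-DG that lacks glycosylation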
MsrA inh confirm: bovine MsrA inhibitors, retest, confirmation, biochemical, absorbance, HTS; shares compounds with MsrA inh; purified bovine MsrA, absorbance read-out; inhibition, % at 15.5 µM; hit rate 41% among 2,300; AID 651822, 2012;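 also: coupled to thioredoxin reductase with NADPH and selenocystamine and DMSO as substrate; 0% = vehicle only and 100% = full effect of reference inhibitor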
* = called active by the depositor; i = inactive; ? = inconclusive; / = no result shown. Rule as the data show it, unless noted: active = inhibition above about 4.5%; inactive = the rest.

SMILES | Vif imaging | UCH37 inh | bovine MsrA act | MsrA inh | N-glyco inh | aDG glyco act | MsrA inh confirm
COc1cc(/C=N/NC(=O)C(=O)Nc2ccccn2)ccc1O | -3 | / | -4 | 5.3* | 0 | 0 | 5.0*
O=C(Nc1cccc(C(=O)O)c1)/C(=C\c1ccc2c(c1)OCO2)NC(=O)c1ccccc1 | 6 | 7 | -6 | 5.5* | 0 | 0 | 3
Cc1nc(N/N=C/c2ccc(O)cc2O)cc(N2CCOCC2)n1 | -3 | / | -4 | 4.8* | -9 | 0 | 4
Clc1ccc(CON=Cc2c(-c3ccccc3)nc3n2CCS3)c(Cl)c1 | / | -12 | / | / | / | / | /
CS(=O)(=O)c1ccc(-c2nnc(NC(=O)c3ccc(S(=O)(=O)N4CCCC4)cc3)o2)cc1 | 7 | 5 | -2 | 5.1* | -1 | 0 | 5
O=C(CNC(=O)C1COc2ccccc2O1)NN=Cc1ccc(O)cc1O (configuration not stated) | / | -5 | / | / | / | / | /
CCOC(=O)Cc1csc(NC(=O)Cc2ccccc2)n1 | -4 | 0 | -7 | 1 | 1 | 0 | /
COc1cc(/C=N/NC(=O)[C@H](Cc2c[nH]c3ccccc23)NC(=O)OCC(C)C)cc([N+](=O)[O-])c1O | 19 | / | -7 | 6.4* | 0 | 0 | 4
NS(=O)(=O)c1ccc(NC(=O)/C=C/c2cccc(Cl)c2)cc1 | -5 | 2 | -3 | 1 | 3 | 0 | /
COc1ccc(-n2c(O)cnc2Nc2nc(C)cc(C)n2)cc1OC | -14 | 0 | -3 | 15* | -1 | 0 | 6.5*
COc1ccc(CC(=O)NN=C(C)CC(=O)Nc2ccc3c(c2)OCCO3)cc1OC | / | 2 | / | / | / | / | /
O=c1nc(N2CCOCC2)nc(NN=Cc2ccc3c(c2)OCO3)[nH]1 | / | 2 | / | / | / | / | /
Cc1nc(NN=Cc2cccc(F)c2)cc(N2CCOCC2)n1 | / | 5 | / | / | / | / | /
CC(C)[C@H](NC(=O)c1ccccc1F)C(=O)Nc1ccc2c(c1)OCO2 | -4 | -2 | -2 | 0 | 0 | 0 | /
CN(C)/N=C/c1ccc([N+](=O)[O-])cc1[N+](=O)[O-] | 1 | / | -1 | 7.7* | 0 | 0 | 3
CC(=NNC(=O)c1c(Cl)cnn1C)c1cccc(NC(=O)c2ccc(C)cc2)c1 | / | 2 | / | / | / | / | /
N#C/C(=C\c1ccc(O)c([N+](=O)[O-])c1)C(=O)NCc1ccccc1 | 8 | 19 | -4 | 5.5* | 4 | 0 | 2
O=S(=O)(O)Sc1ccccc1 | 3 | / | -8 | 8.5* | 3 | 0 | 2
CCc1ccc(-n2c(O)cnc2Nc2nc(C)cc(C)n2)cc1 | / | 4 | -8 | 9.5* | -1 | 0 | 7.0*
CCN(CC)S(=O)(=O)c1cccc(-c2n[nH]c(=S)n2/N=C/c2ccc(OC)cc2)c1 | 5 | / | -1 | 7.7* | 2 | 0 | 4
CN(C)/C=C1\N=C(c2ccc3c(c2)OCO3)OC1=O | / | 17 | -6 | 6.1* | -4 | 0 | 5.7*
O=C(N/N=C/c1ccc([N+](=O)[O-])o1)c1cc(-c2ccncc2)nc2ccccc12 | -9 | / | -10 | 6.1* | 6 | 1 | 2
O=C1c2ccccc2C(Nc2ccc(S(=O)(=O)N3CCCCCC3)cc2)N1c1ccccn1 (configuration not stated) | / | 2 | 0 | 1 | -1 | 0 | /
Cc1ccc(Sc2ncccc2C=NO)cc1 | / | -2 | / | / | / | / | /
Cn1c(=O)n(C)c2cc(NS(=O)(=O)c3ccc(C(C)(C)C)cc3)ccc21 | -9 | 2 | -2 | 2 | 25 | 6 | /
SMILES | Vif imaging | UCH37 inh | bovine MsrA act | MsrA inh | N-glyco inh | aDG glyco act | MsrA inh confirm
CC(=NNC(=O)c1cc2ccccc2cc1O)C1C(=O)c2ccccc2C1=O | / | 16 | / | / | / | / | /
COc1ccc2c(c1)C(=O)N1[C@H]3c4cc(C)ccc4OC[C@@H]3[C@H](c3ccccc3)[C@]1(C)C(=O)N2 | 3 | 4 | -2 | 3 | 24 | 0 | /
COc1cccc(/C=N/Nc2nc3ccccc3[nH]2)c1O | -2 | / | -1 | 5.9* | -18 | 0 | 5.2*
Cc1noc(C)c1CSCC(=O)N1CCN(c2ccc(F)cc2)CC1 | 2 | 1 | -10 | 0 | 0 | 0 | /
O=C(/C=C/c1ccccc1)c1ccc2c(c1)OCO2 | 2 | 8 | -12 | 3 | 1 | 0 | /
CC12CCC(CC1=N/N=C1/NC(=O)/C(=C\c3ccc(Cl)cc3)S1)C2(C)C (configuration not stated) | / | 2 | / | / | / | / | /
Cc1ccc(C=NN(C)C2=NS(=O)(=O)c3ccccc32)o1 | / | -86 | / | / | / | / | /
COC(=O)N/N=C/c1ccc(-c2cccc(Cl)c2)o1 | 5 | / | -2 | 6.4* | 2 | 0 | 5.1*
O=C(COc1ccccc1F)c1ccc(O)cc1O | -3 | 7 | -6 | 7.6* | 0 | 0 | 4
Cc1cc(C)nc(N/N=C/c2ccc(N3CCOCC3)cc2)n1 | -2 | / | -11 | 6.6* | 0 | 0 | 6.1*
COc1cc(C=Nn2cnnc2)ccc1Oc1nc(Cl)ncc1F | / | 4 | / | / | / | / | /
O=C(N/N=C/c1cccn1-c1ccc(O)cc1)c1cccc2ccccc12 | 3 | / | 0 | 5.2* | -1 | 0 | 3
O=C(N/C(=C/c1ccc(Br)cc1)c1nc2ccccc2[nH]1)c1ccco1 | -2 | -39 | -7 | 5.9* | 0 | 0 | 4
CS(=O)(=O)N1CCN(c2ccc([N+](=O)[O-])c(NCc3cccnc3)c2)CC1 | -5 | 14 | -8 | 5.6* | 1 | 0 | 4
COCc1c(C(=O)N/N=C/c2ccc(C)o2)nnn1-c1nonc1N | -5 | / | -1 | 6.6* | 3 | 0 | 5
O=C(O)CC1S/C(=N/N=C/c2ccc(-c3ccc(Cl)c([N+](=O)[O-])c3)o2)NC1=O (configuration not stated) | 5 | / | -5 | 5.4* | 0 | 0 | 4
COc1ccc(/C=C2/SC(=O)N(CCNC(=O)C3CCCN3C(=O)c3cccs3)C2=O)cc1 (configuration not stated) | -1 | 4 | -5 | 5.6* | 1 | 1 | 4
CC(=NNc1cc(C)nc(NCc2ccccc2)n1)c1cccc([N+](=O)[O-])c1 | / | 9 | / | / | / | / | /
CCOc1cc(C=Nn2c(C)nc3sc(C)c(C)c3c2=O)ccc1O | / | 8 | / | / | / | / | /
O=C(/C=C/c1cccs1)Nc1ccc(S(=O)(=O)Nc2ncccn2)cc1 | 4 | 13 | -7 | 4.7* | -5 | 0 | 4

Screens from PubChem.
